MC4R antagonist – blocks human MC4R cAMP signaling | MC4R-expressing cells, MTII-stimulated cAMP, LANCE TR-FRET | 0.48% of 360,000 active | P32245 | inhibition, % at 6.5 µM;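 active = inhibition above its plate's cutoff, the mean of tested wells on that plate plus 3 SD, cut at about 29% in these data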
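Assay system: U2OS-MC4R stable cell line; Also added: Melanotan II; Technique: Eu-cAMP/anti-cAMP TR-FRET, emission 671 nm; Times: 30-min compound, 1-h challenge, 1-h detection, room temperature.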
MC4R barr agon – agonists of human melanocortin 4 receptor (MC4R) beta-arrestin; P32245; U2OS MC4R beta-arrestin complementation, luminescence; percent of melanotan II response, DMSO zero; activation, % at 8.9 µM; 0.98% of 360,000 active; AID 540308;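 active = activation above a per-plate cutoff, the mean activation of sample wells on that plate plus 3 SD, cut at about 8% in these data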
m5-HT2A agonist – mouse HTR2A agonism via beta-arrestin recruitment; P35363; CHO-K1 mHTR2A beta-arrestin complementation, luminescence; percent of 30 µM serotonin response; activation, % at 7.6 µM; 0.66% of 360,000 active; AID 624169;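 active = activation above a run cutoff, the mean activation of all tested compounds plus 3 SD, cut at about 14% in these data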
PREPL inhibitor – inhibitors of human prolyl oligopeptidase-like enzyme PREPL | Q4J6C6 | recombinant PREPL, fluorescence polarization activity-based probe | inhibition, % at 5.96 µM | 0.68% of 320,000 active; in the data active = inhibition above about 43%
Target sequence (Q4J6C6 whole entry, looked up): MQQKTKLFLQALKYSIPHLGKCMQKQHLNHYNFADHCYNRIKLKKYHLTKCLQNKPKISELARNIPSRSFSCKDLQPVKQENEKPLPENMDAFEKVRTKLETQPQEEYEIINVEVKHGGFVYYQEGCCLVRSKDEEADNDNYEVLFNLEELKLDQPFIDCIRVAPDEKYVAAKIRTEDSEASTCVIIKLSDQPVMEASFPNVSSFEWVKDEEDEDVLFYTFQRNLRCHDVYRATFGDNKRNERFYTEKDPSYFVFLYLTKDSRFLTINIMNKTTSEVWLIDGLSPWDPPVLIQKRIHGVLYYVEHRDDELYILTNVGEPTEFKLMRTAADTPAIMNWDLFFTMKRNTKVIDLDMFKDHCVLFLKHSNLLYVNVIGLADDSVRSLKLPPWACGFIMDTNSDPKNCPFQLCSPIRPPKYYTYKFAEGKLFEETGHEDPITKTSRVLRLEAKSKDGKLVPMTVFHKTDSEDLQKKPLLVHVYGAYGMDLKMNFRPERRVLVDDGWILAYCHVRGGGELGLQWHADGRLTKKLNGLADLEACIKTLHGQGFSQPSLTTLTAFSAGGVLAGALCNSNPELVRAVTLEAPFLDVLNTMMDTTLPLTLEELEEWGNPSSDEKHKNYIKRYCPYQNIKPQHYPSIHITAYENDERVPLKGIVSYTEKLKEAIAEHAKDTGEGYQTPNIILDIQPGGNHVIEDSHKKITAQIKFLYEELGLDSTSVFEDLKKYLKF
Hep lipid drop – modulators of hepatic lipid droplet formation; 0.4% of 240,000 active; AML12 mouse hepatocytes, oleate lipid droplets, BODIPY imaging; inhibition, % at 6.5 µM; AID 1656;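 active = lipid droplet intensity inhibited by at least 50%, with more than 500 cells counted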
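Test system: AML12 mouse liver cells; schedule: overnight exposure; technique: high-content imaging of BODIPY-stained droplets and DAPI nuclei; read-out: % inhibition of corrected integrated BODIPY droplet signal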
NTR1 ag – NTR1 (human) agonism; P30989; NTR1-U2OS beta-arrestin-GFP spot imaging, agonist mode; activation, % at 20 µM; 0.17% of 330,000 active;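 active = activation at or above 40% of the spot to cytoplasm intensity ratio, with at least 20 cells analyzed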
Large screens that a line does not name were inactive. Shown are actives, neighbours in structure and some others; about 2.7% of the full set was active somewhere.

CCC(C)c1ccccc1NC(=O)COC(=O)c1ccc2[nH]c3c(c2c1)CCCC3 (configuration not stated)	Hep lipid drop 59
O=C1C=C(c2c(O)ccc3ccccc23)c2ccccc2C1=O	m5-HT2A agonist 15 (no result: PREPL inhibitor, Hep lipid drop, NTR1 ag)
c1ccc(-c2ccc(C3=Nn4c(nnc4-c4cc(-c5ccccc5)n[nH]4)SC3)cc2)cc1	MC4R barr agon 9.7 (no result: Hep lipid drop)
O=C(COc1ccccc1)Nc1nc(-c2cccnc2)cs1	none (no result: Hep lipid drop)
CCOC(=O)[C@]12CCC=C1N(Cc1cccc3ccccc13)C(=O)[C@H](CC(=O)NCCc1ccccc1OC)C2	none (no result: MC4R antagonist, MC4R barr agon, PREPL inhibitor, Hep lipid drop, NTR1 ag)
Cc1cc(Cl)ccc1NC(=O)CN1C(=O)NC2(CCCc3ccccc32)C1=O (configuration not stated)	none (no result: Hep lipid drop)
O=C1c2ccccc2-c2onc3c(Oc4ccccc4)cc(O)c1c23	Hep lipid drop 56 (no result: MC4R antagonist, MC4R barr agon, m5-HT2A agonist, PREPL inhibitor, NTR1 ag)
CCCc1cc(=O)oc2cc(C)cc(OCC(=O)N3CCC(C(=O)O)CC3)c12	none
C=CCNCC(=O)N1N=C(c2ccc3ccccc3c2)CC1c1ccc(OC)cc1 (configuration not stated)	MC4R barr agon 8.9
O=C(NCc1ccccc1F)c1ccc2c(c1)OCCO2	none
Cc1ncsc1CCOC(=O)c1cccnc1	none (no result: Hep lipid drop)
Cc1nnc2n(-c3ccccc3)c(=O)c3c4c(sc3n12)COC(C)(C)C4	none (no result: Hep lipid drop)
CN(Cc1nc(Cc2ccccc2F)no1)[C@@H]1CS(=O)(=O)C[C@H]1O	none
N=C1C(c2nc(-c3ccc(Cl)cc3)cs2)=C(O)CN1CCCN1CCOCC1	PREPL inhibitor 56.6
COc1ccc(C)cc1NC(=O)C(c1ccccc1)N1CCN(CC(=O)NC2CC2)CC1 (configuration not stated)	none (no result: PREPL inhibitor, Hep lipid drop)
COc1cccc(-c2sc3ccc(OC)cc3c2-c2ccc(OCCN3CCCC3)cc2)c1	MC4R barr agon 27 (no result: PREPL inhibitor, Hep lipid drop)
CCOC(=O)c1c(C)n(OCc2ccccc2)c2ccc3nonc3c12	MC4R barr agon 8.8
CSc1cccc(NC(=O)NCc2cccc(CNC(=O)Nc3cccc(SC)c3)c2)c1	none
COc1ccc(C(=O)N2CCCCC2c2cc(C(=O)NCc3ccc(F)cc3)no2)cc1 (configuration not stated)	none (no result: PREPL inhibitor, Hep lipid drop, NTR1 ag)
COc1cccc(NC(=O)CN(C)C(=O)CN2C(=O)c3ccc([N+](=O)[O-])cc3C2=O)c1	none (no result: Hep lipid drop)
COc1ccc(-c2nc(CS(=O)CC(=O)NCCCN3CCCC3)c(C)o2)cc1OC (configuration not stated)	none (no result: Hep lipid drop)
C#CCOCCOCCOCCNc1nc(N2CCN(C(=O)CCCCCCCCCCNC(=O)[C@H](CCCCN)n3cc(C[C@@H](C)CC)nn3)CC2)nc(N2CCN(C(=O)CCCCCCCCCCNC(=O)[C@H](CCCN=C(N)N)n3cc(C[C@@H](C)CC)nn3)CC2)n1	MC4R antagonist 83, PREPL inhibitor 66 (no result: Hep lipid drop)
Brc1cccc(CNc2nc3ccccc3n2CCN2CCCCC2)c1	PREPL inhibitor 52
Cc1cc(Cl)ccc1OCC(=O)N[C@@H](Cc1ccccc1)c1nc2ccccc2[nH]1	MC4R barr agon 13
Cc1ccc(SC/C(O)=C(\C#N)c2nc3ccccc3n2C)cc1	MC4R barr agon 8.3
Cc1cc(C)cc(NC(=O)CCn2c(=O)c3cccn3c3ccccc32)c1	none
O=C(CCl)Nc1cccc(Oc2ccccc2)c1	MC4R barr agon 8.9
O=C(O)c1cccnc1C(=O)N1CCc2c([nH]c3ccccc23)C1C(F)(F)F (configuration not stated)	none
COc1cccc(C(=O)Nc2ccc3nc(N4CCN(c5ncccn5)CC4)cc(C)c3c2)c1OC	NTR1 ag 47 (no result: MC4R antagonist, MC4R barr agon, m5-HT2A agonist)
O=C(COC(=O)c1ccc2[nH]c3c(c2c1)CCCC3)Nc1ccccc1Cl	none
COc1cccc(-c2sc3ccccc3c2-c2ccc(OCCN3CCCCC3)cc2)c1	MC4R barr agon 18 (no result: Hep lipid drop)
Cc1[nH]n(-c2ccc([N+](=O)[O-])cc2)c(=O)c1C=NCCc1c(C)[nH]c2ccccc12	none
COc1cccc(-c2csc(N3CCN(CC(=O)Nc4ccc5c(c4)OCO5)CC3)n2)c1	PREPL inhibitor 55
CSc1cccc(NC(=O)C(=O)NCc2ccccc2)c1	MC4R barr agon 8.7
Fc1ccc(Nc2nnc(-c3ccncc3)s2)cc1Cl	none (no result: PREPL inhibitor, Hep lipid drop, NTR1 ag)
Cc1cccc(C)c1OCCNC(=O)C(=O)NCc1ccco1	none
Cc1ccc(C(=O)N/C(=C\c2ccco2)C(=O)NCCCN2CCOCC2)cc1C	none
Nc1c(C(=O)Nc2ccc3c(c2)OCCO3)nnn1Cc1ccc(Br)cc1	MC4R barr agon 8.4 (no result: Hep lipid drop)

Screening results as filed in PubChem BioAssay.
